IDE act = IDE (human) activation, cell-based | AID 493087 | HEK cells, FAbeta-B cleavage, fluorescence polarization; 0% vehicle, 100% cell-free pure enzyme wells | P14735 | activation, % at 5.96 µM | actives 0.073% (n = 340,000);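 active means activation above the mean of all tested compounds plus 3 SD, set per screening campaign, cut at about 17% in these data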
Target sequence (P14735 whole entry, looked up): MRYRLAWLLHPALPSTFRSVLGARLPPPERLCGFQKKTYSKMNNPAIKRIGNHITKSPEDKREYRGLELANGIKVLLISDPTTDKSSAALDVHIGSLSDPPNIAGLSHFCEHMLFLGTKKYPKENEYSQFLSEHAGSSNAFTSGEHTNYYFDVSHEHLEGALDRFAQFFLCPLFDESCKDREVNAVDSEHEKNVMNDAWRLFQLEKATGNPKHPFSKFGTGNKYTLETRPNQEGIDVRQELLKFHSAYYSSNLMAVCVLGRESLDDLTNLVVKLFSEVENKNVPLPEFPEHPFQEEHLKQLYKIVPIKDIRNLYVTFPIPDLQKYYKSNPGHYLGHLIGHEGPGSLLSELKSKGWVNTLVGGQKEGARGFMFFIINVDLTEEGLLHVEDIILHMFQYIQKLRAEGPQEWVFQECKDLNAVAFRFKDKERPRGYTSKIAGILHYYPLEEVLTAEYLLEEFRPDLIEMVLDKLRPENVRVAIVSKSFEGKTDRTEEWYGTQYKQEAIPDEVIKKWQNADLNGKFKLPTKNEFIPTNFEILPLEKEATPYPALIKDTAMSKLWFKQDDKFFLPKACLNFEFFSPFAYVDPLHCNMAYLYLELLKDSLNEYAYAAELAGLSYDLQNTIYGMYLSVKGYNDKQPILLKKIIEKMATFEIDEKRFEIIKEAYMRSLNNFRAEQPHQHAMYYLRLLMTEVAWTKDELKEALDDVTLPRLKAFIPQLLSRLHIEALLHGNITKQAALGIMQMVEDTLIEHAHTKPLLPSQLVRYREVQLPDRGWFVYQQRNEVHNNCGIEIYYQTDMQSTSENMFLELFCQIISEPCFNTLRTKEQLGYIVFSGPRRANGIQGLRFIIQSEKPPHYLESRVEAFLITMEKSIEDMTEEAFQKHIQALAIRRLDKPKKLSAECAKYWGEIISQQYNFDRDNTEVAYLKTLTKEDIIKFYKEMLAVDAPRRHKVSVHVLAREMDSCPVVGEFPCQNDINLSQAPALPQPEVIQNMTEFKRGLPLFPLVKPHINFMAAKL
Efflux pump mplx = inhibitors of Candida antifungal efflux pumps expressed in yeast; AID 485275; inhibition, % at 10 µM; S. cerevisiae Candida pump triplex, Nile Red efflux; actives 0.44% (n = 330,000);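 active means plate passing quality check with inhibition over a set limit, or well fluorescence over plate mean plus 4 SD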;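 further: Nile Red retained in pooled yeast measured as flow cytometry median fluorescence; 0% = buffer negative control and 100% = Enniatin B positive control; higher means more Nile Red kept so more efflux inhibition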
Yeast superoxide = yeast age-related superoxide inhibition as caloric restriction mimetic. S. cerevisiae aged cells, superoxide DHE fluorescence; hits give low values. actives 0.18% (n = 330,000). AID 2690. superoxide response (% of plate mean), % at 10 µM;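 active means superoxide response under a set limit, about three screen SD below normal, cut at about 65% in these data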;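 further: yeast aged for seven days with compound at 30 °C before DHE staining; 100% = average MFI of all compound-treated wells on the plate with controls excluded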
HDAC3 inhib = inhibitors of human histone deacetylase 3; recombinant HDAC3, fluorogenic peptide/trypsin coupled, fluorescence; inhibition, % at 8.3 µM; actives 0.15% (n = 320,000); in the data active means inhibition above about 26%, passing the limit was not always enough
IDE cell inh = inhibits human insulin-degrading enzyme in HEK cells | inhibition, % at 5.59 µM | FAbetaB cleavage, fluorescence polarization | actives 0.41% (n = 320,000) | P14735 | AID 434962;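 active means percent inhibition above the average of all tested compounds plus 3 SD, set per screening campaign, cut at about 16% in these data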;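 further: IDE supplied by intact live HEK cells; FP after avidin binding of uncleaved biotin substrate so inhibition keeps polarization high; 0% = DMSO wells and 100% = 60 µM reference IDE inhibitor Ii1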
TbMetRS inhib = Trypanosoma brucei MetRS inhibition; purified T. brucei MetRS, ATP depletion, Kinase-Glo luminescence; inhibition, % at 11.9 µM; actives 0.4% (n = 360,000); AID 624268;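 active means inhibition above a per-plate cutoff of the control wells' mean inhibition plus 3 SD, cut at about 5.5% in these data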;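 further: 0% = DMSO wells median and 100% = median of wells with control inhibitor compound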
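Material: parasite MetRS enzyme / Replication: singlicate, one well per compound / Signal: luminescence of leftover ATP / Schedule: 2 h aminoacylation at 25 °C after 15 min preincubation / Medium: HEPES-MgCl2-KCl buffer plus DTT, spermine, BSA, pyrophosphatase / Doses: 11.9 µM single point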
TbMetRS confirm = confirmation of Trypanosoma brucei MetRS inhibitors. T. brucei MetRS enzyme, luminescence (ATP depletion). inhibition, % at 11.9 µM. shares compounds with TbMetRS inhib. actives 93% (n = 1,400); in the data active means inhibition above about 7%
Jurkat cytotox = counter-screen for T. brucei MetRS inhibitors: Jurkat cell cytotoxicity; shares compounds with TbMetRS inhib; Jurkat cells viability, ATP luminescence; inhibition, % at 8.3 µM; actives 12% (n = 1,400); AID 624413; in the data active means inhibition above about 15%;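 further: 0% = vehicle and 100% = reference inhibitor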
TbMetRS FP orth = inhibits T. brucei methionyl tRNA synthetase in orthogonal FP test. shares compounds with TbMetRS inhib. purified T. brucei MetRS, fluorescence polarization. inhibition, % at 11.9 µM. actives 44% (n = 1,400); in the data active means inhibition above about 17%;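 further: 0% = vehicle wells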
Numbers without * were called inactive. A selection: hits, their analogues and other compounds. The true share with any hit is near 1.4%.

For O=C(CC(=O)Nc1ccc(Br)cc1)Nc1ccc(Br)cc1 the results were IDE act 3, Efflux pump mplx 0, Yeast superoxide 108, HDAC3 inhib -4, IDE cell inh -2, TbMetRS inhib 7.0*, TbMetRS confirm 11*, Jurkat cytotox -3 and TbMetRS FP orth 10.
Screening O=C(NCc1ccccc1)C(c1ccc(C(F)(F)F)cc1)n1c(=O)c(-c2cc3ccccc3[nH]2)nc2ccccc21 (stereo unspecified) returned TbMetRS inhib -1.
C[C@H]1CN([C@@H](C)CO)C(=O)Cc2cc(NC(=O)Nc3ccccc3)ccc2O[C@H]1CN(C)Cc1ccccc1 was read as IDE act 3, TbMetRS inhib 9.5*, TbMetRS confirm 31*, Jurkat cytotox 4 and TbMetRS FP orth 20*.
For O=C(NCCc1nc2ccccc2[nH]1)c1cccc(Br)c1 the results were IDE act -5, Efflux pump mplx 0, Yeast superoxide 95, HDAC3 inhib -3, IDE cell inh 2, TbMetRS inhib 19*, TbMetRS confirm 30*, Jurkat cytotox -5 and TbMetRS FP orth 12.
Screening CC(OC(=O)CNC(=O)c1ccc(Cl)c([N+](=O)[O-])c1)C(=O)NC1CCCCC1C (stereo unspecified) returned IDE act 4, TbMetRS inhib 7.2*, TbMetRS confirm 26*, Jurkat cytotox -1 and TbMetRS FP orth 13.
For O=C(NCc1nc2ccccc2[nH]1)C1=C[C@H](C2CC2)C[C@H](OCc2ccc(CO)cc2)O1 the results were IDE act 4, Efflux pump mplx 0, Yeast superoxide 103, HDAC3 inhib 1, IDE cell inh 3, TbMetRS inhib 50*, TbMetRS confirm 83*, Jurkat cytotox -1 and TbMetRS FP orth 56*.
Cn1c(Cc2ccccc2)nnc1SCC(=O)NC1CCCC1 was read as IDE act 0, Efflux pump mplx 1, Yeast superoxide 119, HDAC3 inhib -6, IDE cell inh -7 and TbMetRS inhib 0.
`CCOc1ccc(C(=O)Nc2cc(-c3nc4ccccc4[nH]3)ccc2Cl)cc1[N+](=O)[O-]` gave IDE act -9, Efflux pump mplx 0, Yeast superoxide 106, HDAC3 inhib inconclusive, IDE cell inh 1, TbMetRS inhib 7.7*, TbMetRS confirm 14*, Jurkat cytotox 5 and TbMetRS FP orth 15.
`COc1ccc(-n2c(C)cc(C(=O)CN3CCCCC3)c2C)cc1` gave IDE act -1, Efflux pump mplx 0, Yeast superoxide 97, HDAC3 inhib 2, IDE cell inh 1 and TbMetRS inhib 0.
For Cc1cc(C)nc(NC(=S)Nc2cccc(Cl)c2Cl)c1 the results were IDE act -11, Efflux pump mplx 0, Yeast superoxide 95, HDAC3 inhib -5, IDE cell inh 4 and TbMetRS inhib 0.
`O=C(COC(=O)C1CCN(c2ccc(C(F)(F)F)cn2)CC1)Nc1cccc(F)c1` gave IDE act -2, Efflux pump mplx 0, Yeast superoxide 103, HDAC3 inhib -1, IDE cell inh 8, TbMetRS inhib 6.0*, TbMetRS confirm 19*, Jurkat cytotox 0 and TbMetRS FP orth 6.
Screening Cc1[nH]c2ccccc2c1C(=O)C(=O)N1CC=C(c2ccccc2)CC1 returned IDE act -25, Efflux pump mplx 0, Yeast superoxide 118, HDAC3 inhib 6, IDE cell inh 13, TbMetRS inhib 9.1*, TbMetRS confirm 13*, Jurkat cytotox 10 and TbMetRS FP orth 1.
`COc1cccc(C(O)c2nccn2Cc2ccccc2)c1OC` (stereo unspecified) gave IDE act 3, Efflux pump mplx 0, Yeast superoxide 103, HDAC3 inhib -9 and TbMetRS inhib -1.
For CC(C)(C)NC(=O)C1c2ccccc2OCC(=O)N1CC(F)(F)F (stereo unspecified) the results were TbMetRS inhib -1.
C[C@H](CO)N1C[C@H](C)[C@@H](CN(C)Cc2ccncc2)Oc2c(NC(=O)Cc3ccccc3)cccc2C1=O was read as IDE act 1, Efflux pump mplx 0, Yeast superoxide 86, HDAC3 inhib 7, IDE cell inh -3 and TbMetRS inhib 0.
For CCCc1cc(=O)[nH]c(SCC(=O)Nc2nc(-c3ccccc3)cs2)n1 the results were IDE act -2, Efflux pump mplx 0, Yeast superoxide 100, HDAC3 inhib inconclusive, IDE cell inh 4 and TbMetRS inhib 0.
CCN(CC)S(=O)(=O)c1cccc(NC(=O)CSc2nc3ccccc3[nH]2)c1 was read as IDE act 2, Efflux pump mplx 0, Yeast superoxide 87, HDAC3 inhib 2, IDE cell inh 8 and TbMetRS inhib 2.
Screening O=C(Cc1nc2ccccc2[nH]1)c1ccc([N+](=O)[O-])cc1 returned IDE act 2, Efflux pump mplx 0, Yeast superoxide 111, HDAC3 inhib -4, IDE cell inh 0, TbMetRS inhib 8.0*, TbMetRS confirm 5.8*, Jurkat cytotox 10 and TbMetRS FP orth 7.
`COc1ccccc1CCC(=O)Nc1cccc(S(=O)(=O)N2CCCCCC2)c1` gave IDE act 6, Efflux pump mplx 0, Yeast superoxide 108, HDAC3 inhib 10, IDE cell inh 1, TbMetRS inhib 5.7*, TbMetRS confirm 28*, Jurkat cytotox -4 and TbMetRS FP orth 14.
Screening CCn1c(SCC(=O)Nc2cc(C)on2)nnc1-c1ccc(S(=O)(=O)N2CCCC2)cc1 returned IDE act 2, Efflux pump mplx 0, Yeast superoxide 104, HDAC3 inhib -2, IDE cell inh 2 and TbMetRS inhib 0.
N#CC1=C(N)Oc2cc(N)ccc2C1c1cc(Br)cs1 (stereo unspecified) was read as IDE act -7, Efflux pump mplx 0, Yeast superoxide 106, HDAC3 inhib -2, TbMetRS inhib 43*, TbMetRS confirm 3, Jurkat cytotox 56* and TbMetRS FP orth 11.
For CCn1c2ccccc2c2cc(NC(=O)COc3ccccc3)ccc21 the results were IDE act 5, Efflux pump mplx 0, Yeast superoxide 98, HDAC3 inhib 6, IDE cell inh 3 and TbMetRS inhib -1.
COc1cc(C2C(C#N)=C(N)Oc3cc(O)ccc32)cc2c1OCO2 (stereo unspecified) was read as IDE act 0, Efflux pump mplx 0, Yeast superoxide 98, HDAC3 inhib 8, IDE cell inh -4, TbMetRS inhib 14*, TbMetRS confirm 3, Jurkat cytotox 36* and TbMetRS FP orth 4.
